Results as given in ChEMBL document CHEMBL1134324, “Chemosensitization of a multidrug-resistant Leishmania tropica line by new sesquiterpenes from Maytenus magellanica and Maytenus chubutensis” (J Med Chem, 2001).

Key:
Format in all cases: functional
Leishmania tropica [1] = assay: Growth inhibition of MDR (DNM-R150) L. Tropica line at 7.5 uM concentration
In short: (§1)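 Daunomycin-resistant (DNM-R150) promastigotes, log phase, 3 × 10⁵ cells per well, co-exposed to 150 μM DNM plus sesquiterpene (DMSO stock diluted in medium; final DMSO ≤0.3%). Incubated 72 h at 28 °C in RPMI 1640-modified medium with 20% heat-inactivated FBS. MTT added for 4 h, formazan dissolved in 20% SDS, A540 read. %GI calculated relative to control cells given the same DNM without modulator.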

Leishmania tropica [2] = assay: Growth inhibition of MDR (DNM-R150) L. Tropica line at 15 uM concentration; in short: as §1
Leishmania tropica [3] = assay: Growth inhibition of wild type L. Tropica parasite at 30 uM concentration
In short: (§2)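 Intrinsic toxicity assay on wild-type LRC clone promastigotes, log phase, 3 × 10⁵ cells per well, exposed to sesquiterpene without DNM (DMSO stock diluted in medium; final DMSO ≤0.3%). Incubated 72 h at 28 °C in RPMI 1640-modified medium with 20% FBS. Viability read by MTT (4 h, SDS solubilization, 540 nm). Survival is absorbance ratio to untreated control, expressed as %GI.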

Leishmania tropica [4] = assay: Growth inhibition of MDR (DNM-R150) L. Tropica line at 30 uM concentration; in short: as §1
Leishmania tropica [5] = assay: Growth inhibition of wild type L. Tropica parasite at 7.5 uM concentration; in short: as §2
Leishmania tropica [6] = assay: Growth inhibition of wild type L. Tropica parasite at 15 uM concentration; in short: as §2

CC(=O)OC[C@]12[C@@H](OC(=O)c3ccccc3)CC3[C@@H](OC(=O)c4ccccc4)C1(OC3(C)C)[C@H](C)C[C@@H](OC(=O)c1cccnc1)[C@@H]2OC(C)=O (some centres undefined)
inhibition (Leishmania tropica [1]): 83.7%
inhibition (Leishmania tropica [2]): 87.9%
inhibition (Leishmania tropica [3]): 35%
inhibition (Leishmania tropica [4]): 93.7%
inhibition (Leishmania tropica [5]): 11.5%
inhibition (Leishmania tropica [6]): 27.5%

CC(=O)O[C@@H]1[C@H](OC(=O)c2cccnc2)[C@@]2(C)[C@@H](OC(=O)c3ccccc3)[C@@H](OC(=O)c3ccccc3)C3CC2(OC3(C)C)[C@@](C)(O)[C@H]1OC(C)=O (some centres undefined)
inhibition (Leishmania tropica [1]): 23.9%
inhibition (Leishmania tropica [2]): 54%
inhibition (Leishmania tropica [3]): 11%
inhibition (Leishmania tropica [4]): 89%
inhibition (Leishmania tropica [5]): 0.5%
inhibition (Leishmania tropica [6]): 6%

CC(=O)O[C@@H]1[C@H](OC(=O)c2ccccc2)[C@@]2(C)[C@@H](OC(=O)c3ccccc3)CC3[C@@H](OC(C)=O)C2(OC3(C)C)[C@@](C)(O)[C@H]1OC(=O)c1cccnc1 (some centres undefined)
inhibition (Leishmania tropica [1]): 10%
inhibition (Leishmania tropica [2]): 30.7%
inhibition (Leishmania tropica [3]): 3.7%
inhibition (Leishmania tropica [4]): 69.5%
inhibition (Leishmania tropica [5]): 2.2%
inhibition (Leishmania tropica [6]): 0.7%

CC(=O)O[C@@H]1[C@H](OC(=O)c2ccccc2)[C@@]2(C)[C@@H](OC(=O)c3ccccc3)[C@@H](OC(=O)c3ccccc3)C3CC2(OC3(C)C)[C@@](C)(O)[C@H]1OC(C)=O (some centres undefined)
inhibition (Leishmania tropica [1]): 48.7%
inhibition (Leishmania tropica [2]): 79%
inhibition (Leishmania tropica [3]): 20.5%
inhibition (Leishmania tropica [4]): 93%
inhibition (Leishmania tropica [5]): 0.5%
inhibition (Leishmania tropica [6]): 15.8%

CC(=O)OC[C@]12[C@@H](OC(=O)c3ccccc3)CC3[C@@H](OC(=O)c4ccccc4)C1(OC3(C)C)[C@@](C)(O)C[C@@H](OC(=O)c1cccnc1)[C@@H]2OC(C)=O (some centres undefined)
inhibition (Leishmania tropica [1]): 80.7%
inhibition (Leishmania tropica [2]): 91.3%
inhibition (Leishmania tropica [3]): 45%
inhibition (Leishmania tropica [4]): 94.8%
inhibition (Leishmania tropica [5]): 8.2%
inhibition (Leishmania tropica [6]): 25.8%

CC(=O)O[C@@H]1C2[C@H](OC(C)=O)[C@H](OC(=O)c3ccccc3)[C@]3(C)[C@@H](OC(=O)c4ccccc4)[C@H](OC(=O)c4cccnc4)C[C@@H](C)C13OC2(C)C (some centres undefined)
inhibition (Leishmania tropica [1]): 42.2%
inhibition (Leishmania tropica [2]): 79.3%
inhibition (Leishmania tropica [3]): 13.3%
inhibition (Leishmania tropica [4]): 94.5%
inhibition (Leishmania tropica [5]): 1.7%
inhibition (Leishmania tropica [6]): 13%

CC(=O)O[C@H]1[C@H](O)[C@@H](C)C23OC(C)(C)C(C[C@H](OC(=O)c4ccccc4)[C@]2(C)[C@H]1OC(=O)c1ccccc1)[C@H]3OC(C)=O (some centres undefined)
inhibition (Leishmania tropica [1]): 32%
inhibition (Leishmania tropica [2]): 54%
inhibition (Leishmania tropica [3]): 11.7%
inhibition (Leishmania tropica [4]): 77.5%
inhibition (Leishmania tropica [5]): 0%
inhibition (Leishmania tropica [6]): 3.5%

CC(=O)O[C@@H]1[C@H](OC(=O)c2ccccc2)[C@@]2(C)[C@@H](OC(=O)c3ccccc3)[C@@H](OC(C)=O)C3CC2(OC3(C)C)[C@@](C)(O)[C@H]1OC(C)=O (some centres undefined)
inhibition (Leishmania tropica [1]): 39%
inhibition (Leishmania tropica [2]): 65%
inhibition (Leishmania tropica [3]): 23%
inhibition (Leishmania tropica [4]): 90%
inhibition (Leishmania tropica [5]): 1.7%
inhibition (Leishmania tropica [6]): 14.4%

CC(=O)O[C@@H]1[C@H](OC(=O)c2cccnc2)[C@@]2(C)[C@@H](OC(=O)c3ccccc3)[C@@H](OC(C)=O)C3CC2(OC3(C)C)[C@@](C)(O)[C@H]1OC(=O)c1ccccc1 (some centres undefined)
inhibition (Leishmania tropica [1]): 21.4%
inhibition (Leishmania tropica [2]): 44%
inhibition (Leishmania tropica [3]): 19.7%
inhibition (Leishmania tropica [4]): 69.7%
inhibition (Leishmania tropica [5]): 0%
inhibition (Leishmania tropica [6]): 12.9%

CC(=O)O[C@@H]1[C@H](OC(=O)/C=C/c2ccccc2)[C@@]2(C)[C@@H](OC(=O)c3ccccc3)CC3CC2(OC3(C)C)[C@@](C)(O)[C@H]1OC(=O)c1cccnc1 (some centres undefined)
inhibition (Leishmania tropica [1]): 82%
inhibition (Leishmania tropica [2]): 90.3%
inhibition (Leishmania tropica [3]): 7.5%
inhibition (Leishmania tropica [4]): 94.7%
inhibition (Leishmania tropica [5]): 2.5%
inhibition (Leishmania tropica [6]): 3.7%

CC(=O)O[C@H]1C[C@](C)(O)C23CC(C[C@H](OC(=O)c4ccccc4)[C@]2(C)[C@H]1OC(=O)c1ccccc1)C(C)(C)O3 (some centres undefined)
inhibition (Leishmania tropica [1]): 82%
inhibition (Leishmania tropica [2]): 89.7%
inhibition (Leishmania tropica [3]): 13.3%
inhibition (Leishmania tropica [4]): 94%
inhibition (Leishmania tropica [5]): 5.3%
inhibition (Leishmania tropica [6]): 4.1%

CC(=O)O[C@@H]1[C@H](OC(=O)c2ccccc2)[C@@]2(C)[C@@H](OC(=O)/C=C/c3ccccc3)C[C@H]3[C@@H](OC(C)=O)[C@]2(OC3(C)C)[C@@](C)(O)[C@H]1OC(=O)c1cccnc1
inhibition (Leishmania tropica [1]): 7.3%
inhibition (Leishmania tropica [2]): 13.5%
inhibition (Leishmania tropica [3]): 1.9%
inhibition (Leishmania tropica [4]): 45%
inhibition (Leishmania tropica [5]): 1.5%
inhibition (Leishmania tropica [6]): 1.5%

CC(=O)O[C@H]1C[C@](C)(O)C23CC(C[C@H](OC(=O)/C=C/c4ccccc4)[C@]2(C)[C@H]1OC(=O)c1ccccc1)C(C)(C)O3 (some centres undefined)
inhibition (Leishmania tropica [1]): 88.2%
inhibition (Leishmania tropica [2]): 92.8%
inhibition (Leishmania tropica [3]): 7.5%
inhibition (Leishmania tropica [4]): 94.3%
inhibition (Leishmania tropica [5]): 0%
inhibition (Leishmania tropica [6]): 7.3%

CC(=O)O[C@@H]1C2[C@H](OC(C)=O)[C@H](OC(=O)c3ccccc3)[C@]3(C)[C@@H](OC(=O)c4ccccc4)[C@H](OC(=O)c4ccccc4)C[C@](C)(O)C13OC2(C)C (some centres undefined)
inhibition (Leishmania tropica [1]): 60.3%
inhibition (Leishmania tropica [2]): 82.2%
inhibition (Leishmania tropica [3]): 16.2%
inhibition (Leishmania tropica [4]): 92%
inhibition (Leishmania tropica [5]): 9.7%
inhibition (Leishmania tropica [6]): 19.7%
